# V-ATPase pH: yeast V-ATPase proton transport regulation by pHLuorin; response, % at 10 µM; S. cerevisiae, pHLuorin cytosolic pH fluorescence; 350,000 compounds, 0.37% hits; in the data active = response mostly above about 7.3%, no sharp cut-off; inactive = mostly below about 5.4%; note: actives read high
# aDG glyco act: increases alpha dystroglycan glycosylation; Pro5-aDG cells, alpha-DG glycosylation AlphaScreen (IIH6); 0% Pro5, 100% B10-LARGE cell signal; activation, % at 10 µM; 360,000 compounds, 0.22% hits; AID 624168;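 active = activation of at least 8% versus controls, or a plate z-score of at least 8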;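 note: Pro5 are CHO cells carrying HIG-tagged alpha-DG that lacks glycosylation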
# ADAM17 inh: ADAM17 inhibition, QFRET primary screen; P78536; recombinant ADAM17, EDANS/DABCYL FRET peptide cleavage; inhibition, % at 6.95 µM; 370,000 compounds, 0.83% hits;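 active = inhibition above the mean of compounds lying between control limits plus 3 SD, set per campaign, cut at about 8.5% in these data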;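 note: 0% = DMSO-only wells as the low control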
# Target sequence (P78536 215-824 limits assumed): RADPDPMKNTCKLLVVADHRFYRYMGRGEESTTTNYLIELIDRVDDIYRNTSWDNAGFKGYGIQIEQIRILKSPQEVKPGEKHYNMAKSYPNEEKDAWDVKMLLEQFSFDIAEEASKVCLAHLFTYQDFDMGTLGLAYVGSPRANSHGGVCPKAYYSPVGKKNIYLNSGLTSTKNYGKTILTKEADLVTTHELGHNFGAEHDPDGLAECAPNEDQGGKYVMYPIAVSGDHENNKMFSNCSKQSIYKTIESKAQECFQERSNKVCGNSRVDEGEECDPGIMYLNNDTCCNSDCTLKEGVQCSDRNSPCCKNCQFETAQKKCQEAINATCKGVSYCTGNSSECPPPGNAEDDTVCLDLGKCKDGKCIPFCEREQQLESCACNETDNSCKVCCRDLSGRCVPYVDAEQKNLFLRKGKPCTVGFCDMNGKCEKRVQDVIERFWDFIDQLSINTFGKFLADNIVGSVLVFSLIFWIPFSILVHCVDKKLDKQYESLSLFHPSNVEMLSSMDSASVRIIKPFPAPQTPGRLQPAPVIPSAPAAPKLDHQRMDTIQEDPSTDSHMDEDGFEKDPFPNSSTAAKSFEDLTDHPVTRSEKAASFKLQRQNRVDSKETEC
# Hep lipid drop: modulators of hepatic lipid droplet formation; 240,000 compounds, 0.4% hits; AML12 mouse hepatocytes, oleate lipid droplets, BODIPY imaging; inhibition, % at 6.5 µM; AID 1656;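 active = lipid droplet intensity inhibited by at least 50%, with more than 500 cells counted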
#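 Assay system: AML12 hepatocytes (mouse) / Also added: 100 µM oleic acid challenge / Times: overnight treatment with compound plus oleate / Detection: high-content imaging of BODIPY-stained droplets and DAPI nuclei / Evaluation: % inhibition of lipid droplet signal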
# ADAM10 inh: inhibits human ADAM10; O14672; recombinant ADAM10, EDANS/DABCYL FRET peptide cleavage, 3 h; inhibition, % at 7 µM; 370,000 compounds, 0.62% hits; AID 720582;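 active = inhibition above a per-campaign cutoff equal to the mean of compounds falling between control-based bounds plus 3 SD, cut at about 20% in these data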;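 note: 0% = DMSO wells while the 100% control is not disclosed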
# MPTP block: blocks calcium-induced mitochondrial swelling; isolated mouse mitochondria, Ca2+ swelling absorbance, 30 min; inhibition, % at 10 µM; 360,000 compounds, 1.4% hits; AID 602449;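 active = inhibition of 50% or more, scaled per plate between neutral and stimulator controls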;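 note: 0% = DMSO wells given calcium and 100% = 1 mM EGTA wells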
# ADAM10 ctr: inhibits human ADAM10 in ADAM17 exosite counter-screen; inhibition, % at 6.95 µM; recombinant ADAM10, EDANS/DABCYL FRET peptide cleavage, 3 h; 2,900 compounds, 47% hits; shares compounds with ADAM17 inh;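 active = mean inhibition over the triplicate runs exceeds the activity threshold set in the earlier primary screen, cut at about 20% in these data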;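 note: 0% = DMSO wells and 100% = marimastat wells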
# ADAM17 confirm: human ADAM17 inhibition, confirmation | shares compounds with ADAM17 inh | recombinant ADAM17, EDANS/DABCYL QFRET peptide cleavage | inhibition, % at 6.95 µM | 2,900 compounds, 65% hits;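 active = mean inhibition across replicates above the hit cutoff set in the primary screen, cut at about 8.5% in these data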;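 note: 0% = DMSO wells and 100% = marimastat wells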
# * marks the source's active call; other numbers are inactive results; x = not tested or not shown. An excerpt weighted towards active compounds, which were near 3.1% of everything screened.
SMILES,V-ATPase pH,aDG glyco act,ADAM17 inh,Hep lipid drop,ADAM10 inh,MPTP block,ADAM10 ctr,ADAM17 confirm
Nn1c(SCC(=O)Nc2ccccc2-c2ccccc2)nnc1-c1cc(-c2ccc(F)cc2)n[nH]1,x,x,3,x,1,x,x,x
CCN(CC)c1ccc(S(=O)(=O)N2CCOCC2)cc1NC(=O)COC(=O)/C=C/c1ccc(O)c(OC)c1,-3,0,-9,x,-37,0,x,x
O=C(Nc1ccc(N2CCCC2)cc1)c1cccc(F)c1,0,0,18*,-3,8,0,-3,4
CC(Sc1nc2cc(Cl)ccc2s1)C(=O)Nc1cccc(S(=O)(=O)N2CCOCC2)c1 (stereo unspecified),0,0,9.5*,-21,15,-11,24*,15*
CCCCCCCCN1C(=O)[C@@H](CC(=O)NCC23CC4CC(CC(C4)C2)C3)C[C@@]2(C(=O)OC)C1=C[C@H](C(C)C)O[C@@H]2C1CC1,x,x,-7,x,-10,x,x,x
Cc1nc2ccccn2c1P(=O)(c1ccccc1)c1ccccc1,x,x,-3,x,0,x,x,x
CCN(CC)c1ccc(S(=O)(=O)N2CCOCC2)cc1NC(=O)COC(=O)/C=C/c1ccccc1,1,0,8.8*,x,11,-1,14,11*
CN(Cc1ccccc1)C(=O)CN1C(=O)NC2(CCCCCCC2)C1=O,-1,2,8.8*,x,5,0,7,8
CCOC(=O)[C@@H](NC(=O)[C@@H]1CC=C[C@@H]2CCN(Cc3ccc(Cl)cc3)C(=O)[C@@H]21)C(C)C,x,x,-5,x,-5,x,x,x
Cc1ccc(C(C(=O)NCc2ccco2)N(CCc2ccccc2)C(=O)Cn2nnc3ccccc32)o1 (stereo unspecified),-2,0,10*,x,7,-4,18,10*
O=C(NCc1n[nH]c(=S)n1-c1cccc(C(F)(F)F)c1)c1ccc(S(=O)(=O)N2CCCC2)cc1,-1,-1,-3,0,0,5,x,x
COC(=O)C[C@H]1CC[C@H]2[C@H](COc3ccc(NC(=O)Cc4cccs4)cc3C(=O)N2C)O1,x,x,0,x,4,x,x,x
Cc1ccc(-n2nc(C(=O)NN)c(C)c(C#N)c2=O)cc1Cl,0,0,3,-4,4,-1,x,x
CC1(C)c2[nH]c3ccccc3c2C[C@@H]2C(=O)N(Cc3ccc(F)cc3)C(=O)N21,-2,0,8,x,14,1,x,x
CS(=O)c1ccccc1-c1nc(-c2ccc([N+](=O)[O-])cc2)no1 (stereo unspecified),4,0,11*,x,8,1,22*,8
O=C(CSc1nnc(-c2ccccc2)n1Cc1ccco1)Nc1ccc(Oc2ccccc2)cc1,x,x,0,x,-5,x,x,x
CCOC(=O)NCc1ccc(CNC(=O)OCC)cc1,-12,0,-1,x,-1,-3,x,x
CN=C1S/C(=C/c2cc(C)n(-c3cc(C)ccc3OC)c2C)C(=O)N1C,x,x,-5,x,-12,x,x,x
CCOC(=O)NCc1ccc(S(=O)(=O)Nc2ccc(C)cc2)cc1,-1,0,11*,-5,14,-2,5,4
C#CCN(C[C@@H]1[C@@H](OC(=O)NCc2ccccc2F)[C@@H](OC(=O)NCc2ccccc2F)Cn2c(=O)n(CCCCCC)c(=O)n21)S(=O)(=O)c1ccc(C)cc1,0,2,3,x,0,-1,x,x
Cc1ccc(C(=O)C=Cc2ccc3c(c2)OCO3)c(C)c1,3,0,0,x,-2,1,x,x
Cc1[nH]n(C(N)=S)c(=O)c1C(c1ccccc1)C(C#N)C#N (stereo unspecified),-1,0,-1,-2,0,2,x,x
COc1ccc(Oc2c(Cl)cnn(C3c4ccccc4-c4ccccc43)c2=O)cc1,x,x,-7,x,-12,x,x,x
CCCCC(CC)C(=O)Oc1ccc(O)c(C(C)(C)C)c1 (stereo unspecified),0,1,12*,3,14,-2,16,7
Cc1ccc(NC(=O)COC(=O)c2cccc(OC(F)F)c2)cc1S(=O)(=O)N1CCCCC1,4,0,9.1*,x,12,0,45*,25*

# Screening data as filed in PubChem.
